A short description of assay [1]: Inhibition of Candida glabrata ATCC 90030 wild type FKS. Set-up: species or system Nakaseomyces glabratus. In outline: (§1)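 1,3-β-d-glucan synthase complexes were isolated from each strain and titrated against echinocandin to generate inhibition curves. IC50 was taken from the inhibition kinetics and given as the arithmetic mean of three repetitions.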
Assay [2] deals with Candida albicans. The assay is described as follows: Antifungal activity against wild type Candida albicans ATCC 90028. It is filed as functional. In outline:
(§2)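 Whole-cell MIC testing of clinical isolates alongside reference strains. Each MIC is the geometric mean of three repetitions.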

Assay [3] can be described thus: Inhibition of Candida glabrata CG-C2 FKS1 T1885C mutant. The arrangement: species or system Nakaseomyces glabratus. In outline:
as §1

Assay [4] is described as follows: Inhibition of Candida albicans 205 FKS1 T1933C mutant. In outline: as §1
Assay [5] has as its system Candida tropicalis. The assay is described as follows: Antifungal activity against Candida tropicalis CT-C1 harboring FKS1 T227C mutant gene. It is filed as functional. In outline:
as §2

Assay [6] concerns Nakaseomyces glabratus. The assay is described as follows: Antifungal activity against Candida glabrata CG-C3 harboring FKS2 T1987C mutant gene. It is filed as functional. In outline:
as §2

Assay [7] concerns Nakaseomyces glabratus. The assay is described as follows: Antifungal activity against Candida glabrata CG-C2 harboring FKS1 T1885C mutant gene. Format: functional. In outline: as §2
Assay [8] deals with Candida albicans. The assay is described as follows: Antifungal activity against Candida albicans 205 harboring FKS1 T1933C mutant gene. Format: functional. In outline: as §2
A short description of assay [9]: Inhibition of Candida tropicalis ATCC 750 wild type FKS. In outline: as §1
The test system of assay [10] is Candida albicans. The assay is described as follows: Antifungal activity against Candida albicans 177 harboring FKS1 T1922C mutant gene. Format: functional. In outline: as §2
The subject of assay [11] is Nakaseomyces glabratus. The assay is described as follows: Antifungal activity against wild type Candida glabrata ATCC 90030. It is filed as functional. In outline: (§3)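 MIC by broth dilution. The reported value is the geometric mean of three repetitions. Clinical isolates were tested alongside reference strains C. glabrata ATCC 90030, C. tropicalis ATCC 750, C. albicans ATCC 90028, 205 and 177.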

Assay [12] can be described thus: Inhibition of Candida albicans 177 FKS1 T1922C mutant. In outline:
as §1

Assay [13] in a line: Inhibition of Candida glabrata CG-C3 FKS2 T1987C mutant. The arrangement: species or system Nakaseomyces glabratus. In outline:
as §1

The nature of assay [14]: Inhibition of Candida tropicalis CT-C1 FKS1 T227C mutant. In outline:
as §1

The test system of assay [15] is Candida tropicalis. The assay is described as follows: Antifungal activity against wild type Candida tropicalis ATCC 750. Format: functional. In outline: as §2
Assay [16] can be described thus: Inhibition of Candida tropicalis CT-C1 FKS.
Assay [17] in a line: Inhibition of Candida albicans ATCC 90028 wild type FKS. In outline: as §1
The subject of assay [18] is Nakaseomyces glabratus. The assay is described as follows: Antifungal activity against Candida glabrata clinical isolate by broth dilution assay. It is filed as functional. In outline: as §3
Assay [19] deals with Candida tropicalis. The assay is described as follows: Antifungal activity against Candida tropicalis clinical isolate assessed as percent isolates by broth dilution assay. A general note: In broth dilution the organism is exposed to a series of concentrations in liquid medium.
The test system of assay [20] is Candida tropicalis. The assay is described as follows: Antifungal activity against Candida tropicalis clinical isolate by broth dilution assay. It is filed as functional. In outline: as §3
Assay [21] deals with Nakaseomyces glabratus. The assay is described as follows: Antifungal activity against Candida glabrata clinical isolate assessed as percent isolates by broth dilution assay.
A short description of assay [22]: Inhibition of Candida glabrata CG-C3 FKS.
Assay [23] is described as follows: Inhibition of Candida glabrata CG-C2 FKS.

≈ marks a conversion by molar mass, not a printed value. Numbered stars: 1 amine (or outer) side, 2 acyl side, 3 side chain; on linkers, the order of the positions; unused ones are H or OH. Bridge positions count the residues as written; N and C are the ends. Square brackets hold non-standard residues; d marks the D form. Peptide text beside a SMILES is read from it. * marks the point of attachment. hTyr(3S-OH,4S-OH,3'-OSO3H) = N[C@H](C(=O)O)[C@H](O)[C@@H](O)c1ccc(O)c(OS(=O)(=O)O)c1; pTerphenylCO(4''-OnC5H11) = CCCCCOc1ccc(-c2ccc(-c3ccc(C(=O)*)cc3)cc2)cc1; Orn(4R-OH,5R-OH) = O=C([C@H](C[C@@H](O)[C@@H](O)N[*:3])N[*:1])[*:2]; hTyr(3S-OH,4S-OH) = N[C@H](C(=O)O)[C@H](O)[C@@H](O)c1ccc(O)cc1; Pro(3S-OH,4S-Me) = C[C@H]1CN[C@H](C(=O)O)[C@H]1O; X1 = CCCCCOc1ccc(-c2cc(-c3ccc(C(=O)*)cc3)no2)cc1; Gln(3R-OH) = NC(=O)C[C@@H](O)[C@H](N)C(=O)O; Hyp = O=C(O)[C@@H]1C[C@@H](O)CN1

As usually defined, the IC50 is the concentration that gives 50% inhibition. Read a high IC50 as weaker potency in that assay. For orientation: MIC means the least concentration at which growth counts as inhibited. Lower therefore signals greater potency. Turning to `CCCCCOc1ccc(-c2cc(-c3ccc(C(=O)N[C@H]4C[C@@H](O)[C@@H](O)NC(=O)[C@@H]5[C@@H](O)[C@@H](C)CN5C(=O)[C@H]([C@H](O)CC(N)=O)NC(=O)[C@H]([C@H](O)[C@@H](O)c5ccc(O)c(OS(=O)(=O)O)c5)NC(=O)[C@@H]5C[C@@H](O)CN5C(=O)[C@H]([C@@H](C)O)NC4=O)cc3)no2)cc1` [MICAFUNGIN] (X1-[Orn(4R-OH,5R-OH)]T[Hyp][hTyr(3S-OH,4S-OH,3'-OSO3H)][Gln(3R-OH)][Pro(3S-OH,4S-Me)]; lactam 1-C), the IC50 in assay [1] is 0.00071 µg/mL (≈ 0.000559 µM); in assay [3], 15.144 µg/mL (≈ 11.9 µM); in [4], 1.088 µg/mL (≈ 0.856 µM); in assay [9], 0.007545 µg/mL (≈ 0.00594 µM); in assay [12] it was 1.435 µg/mL (≈ 1.13 µM); in [13] it was 11.422 µg/mL (≈ 8.99 µM). For the same compound, the IC50 was found to be 0.4059 µg/mL (≈ 0.32 µM) in [14], 0.4014 µg/mL (≈ 0.316 µM) in [16] and 0.0188 µg/mL (≈ 0.0148 µM) in [17]. Also, the minimum inhibitory concentration (MIC) was 0.03 µg/mL (≈ 0.0236 µM) against Candida albicans [2]; 1 µg/mL (≈ 0.787 µM) in the assay on Candida tropicalis [5]; greater than 16 µg/mL against Nakaseomyces glabratus [6]; 2 µg/mL (≈ 1.57 µM) with Nakaseomyces glabratus [7]; 4 µg/mL (≈ 3.15 µM) against Candida albicans [8]; 1 µg/mL (≈ 0.787 µM) in the assay on Candida albicans [10]. In addition, the MIC against Nakaseomyces glabratus [11] stood at 0.03 µg/mL (≈ 0.0236 µM); against Candida tropicalis [15] it was 0.06 µg/mL (≈ 0.0472 µM).

As for `CC[C@H](C)C[C@H](C)CCCCCCCCC(=O)N[C@H]1C[C@@H](O)[C@@H](NCCN)NC(=O)[C@@H]2[C@@H](O)CCN2C(=O)[C@H]([C@H](O)CCN)NC(=O)[C@H]([C@H](O)[C@@H](O)c2ccc(O)cc2)NC(=O)[C@@H]2C[C@@H](O)CN2C(=O)[C@H]([C@@H](C)O)NC1=O` [CASPOFUNGIN], the IC50 in [1] worked out at 0.00192 µg/mL (≈ 0.00176 µM); in assay [3], 12.778 µg/mL (≈ 11.7 µM); in assay [4] it was 0.2454 µg/mL (≈ 0.224 µM); in assay [9], 0.00233 µg/mL (≈ 0.00213 µM); in assay [12], 1.091 µg/mL (≈ 0.998 µM); in [13] it was 16.882 µg/mL (≈ 15.4 µM). Further, the values for the IC50 in assay [14] and in [17] were 0.06128 µg/mL (≈ 0.056 µM) and 0.0005 µg/mL (≈ 0.000457 µM), respectively. The MIC against Candida albicans [2] is 0.12 µg/mL (≈ 0.11 µM); with Nakaseomyces glabratus [18] it was no less than 2 µg/mL; against Candida tropicalis [5] it was 4 µg/mL (≈ 3.66 µM); with Nakaseomyces glabratus [6] it was greater than 16 µg/mL; against Nakaseomyces glabratus [7], 8 µg/mL (≈ 7.32 µM); with Candida albicans [8] it was 8 µg/mL (≈ 7.32 µM). Further, the MIC was 4 µg/mL (≈ 3.66 µM) in the assay on Candida albicans [10], 0.03 µg/mL (≈ 0.0274 µM) against Nakaseomyces glabratus [11], no less than 2 µg/mL in the assay with Candida tropicalis [20] and 0.25 µg/mL (≈ 0.229 µM) against Candida tropicalis [15]. Moreover, the Activity with Candida tropicalis [19] stood at 5.8%; in the assay with Nakaseomyces glabratus [21], 2.2%.

Turning to `CCCCCOc1ccc(-c2ccc(-c3ccc(C(=O)N[C@H]4C[C@@H](O)[C@@H](O)NC(=O)[C@@H]5[C@@H](O)[C@@H](C)CN5C(=O)[C@H]([C@@H](C)O)NC(=O)[C@H]([C@H](O)[C@@H](O)c5ccc(O)cc5)NC(=O)[C@@H]5C[C@@H](O)CN5C(=O)[C@H]([C@@H](C)O)NC4=O)cc3)cc2)cc1` [ANIDULAFUNGIN] ({pTerphenylCO(4''-OnC5H11)}-[Orn(4R-OH,5R-OH)]T[Hyp][hTyr(3S-OH,4S-OH)]T[Pro(3S-OH,4S-Me)]; lactam 1-C), the MIC against Candida albicans [2] is 0.03 µg/mL (≈ 0.0263 µM); with Candida tropicalis [5], 1 µg/mL (≈ 0.877 µM); with Nakaseomyces glabratus [6], 8 µg/mL (≈ 7.02 µM); in the assay with Nakaseomyces glabratus [7], 4 µg/mL (≈ 3.51 µM); in the assay on Candida albicans [8], 1.33 µg/mL (≈ 1.17 µM); against Candida albicans [10], 0.83 µg/mL (≈ 0.728 µM). Also, the MIC is less than 0.03 µg/mL in the assay on Nakaseomyces glabratus [11] and 0.06 µg/mL (≈ 0.0526 µM) against Candida tropicalis [15]. The IC50 stood at 12.778 µg/mL (≈ 11.2 µM) in assay [3]; 0.2454 µg/mL (≈ 0.215 µM) in assay [4]; 13.29 µg/mL (≈ 11.7 µM) in assay [22]; 0.00233 µg/mL (≈ 0.00204 µM) in [9]; 1.091 µg/mL (≈ 0.957 µM) in [12]; 16.882 µg/mL (≈ 14.8 µM) in assay [13]. The results for the IC50 in [14], in assay [17] and in assay [23] were 0.06128 µg/mL (≈ 0.0537 µM), 0.0005 µg/mL (≈ 0.000438 µM) and 14.26 µg/mL (≈ 12.5 µM), respectively.

(Values after ChEMBL document CHEMBL1255422, “Novel FKS mutations associated with echinocandin resistance in Candida species” (Antimicrob Agents Chemother, 2010).)
